Assay outcomes (PubChem BioAssay)
In the library only some 6.6% were active in any assay of this set; here they are far more common.
PostGolgi yeast: phenotypic screen on post-Golgi transport, primary screen | post-Golgi transport phenotypic cell assay | inhibition, % at 10 µM | 0.9% of 98,000 active;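 note: yeast cells grown in 1536-well plates; yeast grown about 18 h at 30C before absorbance read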
E coli WT exp: growth inhibitors of wild-type E. coli, primary screen, strain BW25113, expanded library, OD600; OD600 absorbance; growth inhibition, % at 100 µM; 0.15% of 98,000 active;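 active = growth inhibition above about 50% at one test dose, limit read from the data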;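 note: growth measured after 20 h incubation at 37 °C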
Her2 expr inh: inhibitors of Her2 protein expression, primary screen, SKBR-3 cells, AlphaScreen, 66K library. HER2 level % of control, % at 10 µM. SKBR-3 HER2 protein level, 18-24 h; active compounds read low. 0.69% of 65,000 active;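 active = HER2 level under 5% of the carrier-only control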;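 note: lower value means stronger loss of Her2 protein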
Target sequence (P04626 whole entry, looked up): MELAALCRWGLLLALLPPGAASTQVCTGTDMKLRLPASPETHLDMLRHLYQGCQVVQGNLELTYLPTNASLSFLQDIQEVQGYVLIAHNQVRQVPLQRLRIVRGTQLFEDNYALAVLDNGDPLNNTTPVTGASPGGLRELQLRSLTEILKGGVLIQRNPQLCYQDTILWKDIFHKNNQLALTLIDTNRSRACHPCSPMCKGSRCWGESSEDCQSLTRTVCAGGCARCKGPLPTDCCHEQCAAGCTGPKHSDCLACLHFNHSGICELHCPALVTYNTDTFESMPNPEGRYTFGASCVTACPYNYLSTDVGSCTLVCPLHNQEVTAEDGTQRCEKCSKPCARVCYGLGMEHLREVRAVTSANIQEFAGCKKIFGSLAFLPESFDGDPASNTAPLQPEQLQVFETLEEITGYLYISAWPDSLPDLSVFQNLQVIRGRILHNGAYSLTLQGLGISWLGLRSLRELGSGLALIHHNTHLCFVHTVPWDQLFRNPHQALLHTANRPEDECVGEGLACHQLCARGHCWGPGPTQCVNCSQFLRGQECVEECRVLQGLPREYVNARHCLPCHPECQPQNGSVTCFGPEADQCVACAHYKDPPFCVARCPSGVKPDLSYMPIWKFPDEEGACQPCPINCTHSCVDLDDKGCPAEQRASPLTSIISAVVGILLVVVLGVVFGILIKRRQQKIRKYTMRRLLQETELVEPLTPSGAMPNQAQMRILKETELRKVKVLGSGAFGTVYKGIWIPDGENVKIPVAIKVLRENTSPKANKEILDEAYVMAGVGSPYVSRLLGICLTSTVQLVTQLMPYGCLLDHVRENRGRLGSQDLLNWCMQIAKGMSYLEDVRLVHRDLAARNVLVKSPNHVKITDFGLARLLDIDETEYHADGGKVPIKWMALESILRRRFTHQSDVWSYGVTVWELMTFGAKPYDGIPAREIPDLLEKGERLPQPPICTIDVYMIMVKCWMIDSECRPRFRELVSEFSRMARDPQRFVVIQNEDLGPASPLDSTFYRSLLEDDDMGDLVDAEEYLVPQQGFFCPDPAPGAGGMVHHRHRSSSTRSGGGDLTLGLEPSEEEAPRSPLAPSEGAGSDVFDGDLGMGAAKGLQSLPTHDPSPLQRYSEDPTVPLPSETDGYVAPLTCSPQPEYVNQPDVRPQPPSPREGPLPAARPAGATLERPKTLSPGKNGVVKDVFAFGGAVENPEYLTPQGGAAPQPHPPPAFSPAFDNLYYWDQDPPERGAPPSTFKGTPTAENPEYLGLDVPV
PostGolgi ctrl: growth inhibition of yeast control strain, primary screen, counter-screen for post-Golgi transport modulator project | 5% of 98,000 active | efflux-deficient yeast background strain, growth absorbance A615, 16 h | inhibition, % at 10 µM
Ecoli tolC: growth inhibitors of E. coli tolC mutant, primary screen, strain BW25113 ΔtolC::kan, 384-well; OD615; growth inhibition, % at 10 µM (by protocol); 2.2% of 65,000 active;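 active = growth inhibition at or above a cutoff equal to the mean over every tested compound plus 3 SD, cut at about 60% in these data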;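 note: growth measured after 20 h incubation at 37 °C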
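Signal: optical density read at 615 nm; Assay system: E. coli ΔtolC::kan strain BW25113; Times: 20 h incubation with compound, 37 °C; Dosing: 10 µM final, single dose.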
Large screens that a line does not name were inactive. Cut-off read from the data, not from the text of the source, unless noted: active = inhibition above about 30%; inactive = the rest.

CCCCCc1ccc(CC(=O)Nn2c(C)nc3ccccc3c2=O)cc1	PostGolgi ctrl 41 (no result: Her2 expr inh, Ecoli tolC)
CCC(C)NC(=O)CSc1nc2ccccc2c(=O)n1Cc1ccc(OC)cc1 (configuration not stated)	none (no result: Her2 expr inh, Ecoli tolC)
Cc1ccc(SCC(=O)NC(=O)NCc2ccco2)cc1C	none (no result: Her2 expr inh, Ecoli tolC)
COc1cccc(/C=N/n2cncn2)c1OCC#N	none
O=[N+]([O-])c1cc(-c2nnc(C34CC5CC(CC(C5)C3)C4)o2)cc([N+](=O)[O-])c1	PostGolgi ctrl 47 (no result: Her2 expr inh, Ecoli tolC)
Cc1nc(SC2CC(=O)N(c3cc(Cl)cc(Cl)c3)C2=O)nc2c1CCCC2 (configuration not stated)	PostGolgi ctrl 59 (no result: Her2 expr inh, Ecoli tolC)
CCC(Sc1nnnn1-c1ccccc1)C(=O)NC(C)c1ccccc1 (configuration not stated)	none
O=C1CC(c2cccs2)CC2=C1C(c1ccccc1)n1ncnc1N2 (configuration not stated)	none (no result: Her2 expr inh)
O=C(N/N=C/c1ccc(Cl)cc1Cl)Nc1ccccc1	none (no result: Her2 expr inh, Ecoli tolC)
Cc1cc(N)c(-n2cc3c(=O)n(C)c(=O)n(C)c3c2)cc1C	PostGolgi ctrl 32
COc1ccccc1NC(=O)Nn1cnnc1	none
COc1ccccc1CNC(=O)c1oc2ccc(S(=O)(=O)N3CCCC3)cc2c1C	PostGolgi ctrl 31.0
O=C(O)CN1C(=O)CC(Cc2ccc(Cl)cc2)C1=O (configuration not stated)	Her2 expr inh -19.7
CCCCOC(=O)Cc1c(O)c2ccccc2[nH]c1=O	PostGolgi yeast 32.3
Cc1ccc2oc3c(c(=O)c2c1)C(c1cccc(Br)c1)N(Cc1ccco1)C3=O (configuration not stated)	PostGolgi ctrl 42
CCOc1cc(C)nc(NCc2ccccc2)n1	none (no result: Her2 expr inh, Ecoli tolC)
CCOC(=O)c1cn(CC)c2cc(N3CCCCC3)c(F)cc2c1=O	Ecoli tolC 100 (no result: PostGolgi yeast, E coli WT exp, PostGolgi ctrl)
Cn1c(NCCCN2CCOCC2)nc2c1c(=O)n(Cc1ccc(Cl)c(Cl)c1)c(=O)n2C	none
O=C1C2C3C=CC(C3)C2C(=O)N1CN(Cc1ccccc1)CN1C(=O)C2C3C=CC(C3)C2C1=O (configuration not stated)	PostGolgi ctrl 37
COc1ccc(C2C3=C(CC(C)(C)CC3=O)Oc3ncn4nc(-c5cccnc5)nc4c32)cc1 (configuration not stated)	none (no result: PostGolgi yeast, E coli WT exp, PostGolgi ctrl)
CNC(=O)c1cc(Nc2nnc(C)c3ccccc23)ccc1OC	none (no result: Her2 expr inh, Ecoli tolC)
O=C(COC(=O)c1cc2ccccc2o1)c1ccccc1	none
Cc1cc(C)n2nc3nc4c(cc3c2n1)CCCC4	none
CCSc1nnc(NC(=O)c2ccccn2)s1	E coli WT exp 63, Ecoli tolC 100
O=C(Nc1cnc2ccccn2c1=O)c1ccc(Cl)cc1	none (no result: Her2 expr inh, Ecoli tolC)
CCCCCCC(=O)N1CCN(c2cc3c(cc2F)c(=O)c(C(=O)O)cn3CC)CC1	none (no result: PostGolgi yeast, E coli WT exp, PostGolgi ctrl)
O=c1c2c3n(c(=S)nc2[nH]n1-c1ccccc1)CCCCC3	PostGolgi ctrl 62 (no result: Her2 expr inh, Ecoli tolC)
COC(=O)NCC12CC3CC(C1)CC(CNC(=O)OC)(C3)C2	PostGolgi ctrl 33.5
FC(F)(F)c1ccc(N2CCN(c3cc(-c4ccccc4)nc4ncnn34)CC2)nc1	PostGolgi ctrl 56.6
CCCC(=O)Nc1ccc(NC(=O)CCc2ccccc2)cn1	PostGolgi yeast 30.5
CSc1nc(NCc2ccco2)c2ccccc2n1	none (no result: Her2 expr inh, Ecoli tolC)
Cc1cc(C)c2[nH]c(=O)c(CN(CC3CCCO3)S(=O)(=O)c3ccc4c(c3)OCCO4)cc2c1 (configuration not stated)	none
Cc1ccc(Cn2c(SCC(=O)NCC3CCCO3)nc3c(sc4ccccc43)c2=O)cc1 (configuration not stated)	none (no result: Her2 expr inh, Ecoli tolC)
CC1COC(c2cccn2Cc2ccccc2Cl)=N1 (configuration not stated)	none
Oc1ccc2ccccc2c1C1Nc2cccc3cccc(c23)N1	PostGolgi ctrl 37 (no result: Her2 expr inh, Ecoli tolC)
Cc1ccc(-c2c3c(nc4sc(C(N)=O)c(N)c24)CCC3)cc1	PostGolgi ctrl 50 (no result: Her2 expr inh, Ecoli tolC)
O=C(Nc1cccc(C(F)(F)F)c1)c1ccco1	none
Cc1ccc2nc(NC(=O)CNS(=O)(=O)c3ccc(Br)s3)sc2c1	Ecoli tolC 61
COCC(=O)Nc1sc2c(c1C(=O)OC)CCCC2	none
Clc1cccc(CSc2nnc(-c3c[nH]c4ccccc34)o2)c1	none (no result: Her2 expr inh, Ecoli tolC)
CC(=O)N1CCC(C(=O)Nc2ccccc2)(N(Cc2ccccc2)C(=O)c2cccnc2)CC1	none
CC1Cc2ccccc2N1C(=O)COC(=O)c1ccc(S(=O)(=O)N(C)C)cc1 (configuration not stated)	PostGolgi yeast 30.1
c1ccc(-c2nc(NCc3ccco3)c3oc4ccccc4c3n2)cc1	PostGolgi ctrl 33.7 (no result: Her2 expr inh, Ecoli tolC)
c1ccc(Cn2nnc3c(N4CCc5ccccc5C4)ncnc32)cc1	PostGolgi ctrl 30
CN(C1=NC(=O)C(CC(=O)Nc2ccc(Br)cc2)S1)c1ccc(O)cc1 (configuration not stated)	none
N#Cc1ccccc1NC(=O)Nc1cccc(Cl)c1	none
O=C(Cn1c(-c2cscn2)nc2ccccc21)Nc1ccccc1F	none (no result: Her2 expr inh, Ecoli tolC)
Cc1ccccc1NCN1C(=O)C2C3C=CC(C3)C2C1=O (configuration not stated)	PostGolgi ctrl 32
O=C(CN(c1ccc(F)cc1)S(=O)(=O)c1ccc2c(c1)OCCO2)Nc1ccccc1	PostGolgi yeast 33 (no result: Her2 expr inh, Ecoli tolC)
O=C1CC(c2cc3c(cc2Br)OCO3)C2=C(CCCC2=O)N1 (configuration not stated)	none
O=C(O)c1nn2c(c1Br)NC(c1ccccc1)CC2C(F)(F)F (configuration not stated)	PostGolgi ctrl 32
CCOC(=O)c1nnn(-c2nc(OC)nc(N3CCCCC3)n2)c1-c1ccccc1	none (no result: Her2 expr inh, Ecoli tolC)
CSc1ncccc1C(=O)OCc1ccccc1F	PostGolgi ctrl 36
CCc1nc2oc3ccccc3c(=O)c2c(=O)n1CCOC	none
COc1ccc(-c2n[nH]c(C)c2-c2ccc(Cl)cc2)c(O)c1	PostGolgi ctrl 77 (no result: Her2 expr inh, Ecoli tolC)
CC(Oc1ccc(Cl)cc1Cl)C(=O)Nc1ccc(S(=O)(=O)Nc2cnc3ccccc3n2)cc1 (configuration not stated)	PostGolgi yeast 57, PostGolgi ctrl 49 (no result: Her2 expr inh, Ecoli tolC)
CN(C)C(=O)CNC(=O)C1CCCCC1	none (no result: Her2 expr inh, Ecoli tolC)
CCc1cccc(NS(=O)(=O)c2ccc3c(c2)oc(=O)n3C)c1	PostGolgi ctrl 31
CN1/C(=C\C(=O)COC(=O)C2COc3ccccc3O2)C(C)(C)c2ccccc21 (configuration not stated)	none
CN(C)C(=O)NC(Nc1ccc(Cl)cc1Cl)C(Cl)(Cl)Cl (configuration not stated)	none (no result: Her2 expr inh, Ecoli tolC)
Cc1ccc(N2CCN(C(=O)N3CCCC3)CC2)cc1C	none (no result: Her2 expr inh, Ecoli tolC)
CCc1nn(-c2cc(Cl)ccc2OC)c2c1C(=O)CCC2	none
C=CCCCCCCCCC(=O)NNC1=CC(=O)CC(C)(C)C1	none (no result: Her2 expr inh, Ecoli tolC)
O=C(O)C1C2C=CC(C2)C1C(=O)NCCc1cccc(Cl)c1 (configuration not stated)	none
Cc1ccc(-c2ccc(/C=N/c3ncn[nH]3)o2)cc1Cl	PostGolgi ctrl 34.5
COc1cc(C(=O)Sc2ccc(C)cc2)cc(OC)c1OC	PostGolgi ctrl 45 (no result: Her2 expr inh, Ecoli tolC)
COc1ccccc1N1CCN(C(c2cccs2)C(C)NC(=O)c2cccs2)CC1 (configuration not stated)	none (no result: PostGolgi yeast, E coli WT exp, PostGolgi ctrl)
CCSc1nnc(NC(=O)c2ccccc2)s1	none (no result: PostGolgi yeast, E coli WT exp, PostGolgi ctrl)
